# From ChEMBL document CHEMBL1138265, “In vivo anti-Chagas vinylthio-, vinylsulfinyl-, and vinylsulfonylbenzofuroxan derivatives” (J Med Chem, 2007)
# The source made the active and inactive calls. No cut-off for these calls is given here.
# Key:
# [1] = biological target: Cruzipain (Trypanosoma cruzi) (UniProt P25779); test: Inhibition of Trypanosoma cruzi Tulahuen 2 cruzipain at 50 uM
# In short: (§1)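 Cruzipain purified from Tulahuen 2 epimastigotes by ConA-Sepharose affinity chromatography. Assayed in 50 mM Tris-acetate pH 8.0 with 0.3 mM Bz-Pro-Phe-Arg-pNA and 10 mM β-mercaptoethanol, A410 followed at 30 °C. Inhibitors added in DMSO, controls with matching DMSO, E-64 as reference. Tested at 10-100 µM; means of at least two measurements.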
# Mus musculus = test: Toxicity in Trypanosoma cruzi Tulahuen 2 infected Swiss mouse model of Chagas disease at 60 mg/kg, po; conditions: in vivo
# Cruzipain [2] = biological target: T1, Cruzipain (Trypanosoma cruzi, UniProt P25779); test: Inhibition of Trypanosoma cruzi Tulahuen 2 cruzipain; in short: as §1
# T1 sequence (P25779 whole entry): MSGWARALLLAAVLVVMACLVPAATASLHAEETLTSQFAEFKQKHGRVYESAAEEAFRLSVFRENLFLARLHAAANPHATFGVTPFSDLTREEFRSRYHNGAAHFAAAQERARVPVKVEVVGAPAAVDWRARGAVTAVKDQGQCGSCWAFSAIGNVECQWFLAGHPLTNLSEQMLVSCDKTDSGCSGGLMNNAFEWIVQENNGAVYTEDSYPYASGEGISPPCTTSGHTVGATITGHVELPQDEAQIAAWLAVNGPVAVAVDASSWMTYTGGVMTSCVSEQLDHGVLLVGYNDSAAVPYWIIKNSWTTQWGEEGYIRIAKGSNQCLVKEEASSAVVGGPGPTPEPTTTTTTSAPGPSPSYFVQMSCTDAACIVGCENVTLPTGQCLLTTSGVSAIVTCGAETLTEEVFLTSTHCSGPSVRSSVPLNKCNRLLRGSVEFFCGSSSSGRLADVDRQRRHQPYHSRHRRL
# Trypanosoma cruzi [3] = test: Effect on oxygen uptake in Trypanosoma cruzi Tulahuen 2 at 200 uM; format: functional, organism-based
# In short: (§2)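 Tulahuen 2 epimastigotes grown 5 days, washed, resuspended in phosphate-saline buffer pH 7.4 with 5.5 mM glucose at 0.2 mg protein/mL (40 × 10^6 parasites/mL). O2 consumption measured by Clark electrode at 28 °C, compound 200 µM final in DMSO; control with 0.1% DMSO. Cyanide-insensitive respiration measured after 20 mM KCN.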
# [4] = biological target: Cruzipain (Trypanosoma cruzi) (UniProt P25779); test: Inhibition of Trypanosoma cruzi Tulahuen 2 cruzipain at 20 uM; in short: as §1
# Trypanosoma cruzi [5] = test: Antitrypanosomal activity against Trypanosoma cruzi Y; format: functional, organism-based
# In short: (§3)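 Epimastigotes from 5-day stationary culture inoculated at 1 × 10^6 cells/mL into medium with compound added from DMSO stock (final DMSO ≤0.4%; control 0.4% DMSO, no compound). Growth followed by A600; % inhibition from day 0 and day 5 absorbance versus control. IC50 = concentration reducing the day-5 absorbance ratio to 50%. Single-dose screen at 25 µM. Means of three experiments.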
# [6] = biological target: Trypanothione reductase (Trypanosoma cruzi) (UniProt P28593); test: Inhibition of Trypanosoma cruzi trypanothione reductase assessed as volume activity per minute at 100 uM
# Trypanothione reductase (Trypanosoma cruzi), sequence (P28593 whole entry, looked up): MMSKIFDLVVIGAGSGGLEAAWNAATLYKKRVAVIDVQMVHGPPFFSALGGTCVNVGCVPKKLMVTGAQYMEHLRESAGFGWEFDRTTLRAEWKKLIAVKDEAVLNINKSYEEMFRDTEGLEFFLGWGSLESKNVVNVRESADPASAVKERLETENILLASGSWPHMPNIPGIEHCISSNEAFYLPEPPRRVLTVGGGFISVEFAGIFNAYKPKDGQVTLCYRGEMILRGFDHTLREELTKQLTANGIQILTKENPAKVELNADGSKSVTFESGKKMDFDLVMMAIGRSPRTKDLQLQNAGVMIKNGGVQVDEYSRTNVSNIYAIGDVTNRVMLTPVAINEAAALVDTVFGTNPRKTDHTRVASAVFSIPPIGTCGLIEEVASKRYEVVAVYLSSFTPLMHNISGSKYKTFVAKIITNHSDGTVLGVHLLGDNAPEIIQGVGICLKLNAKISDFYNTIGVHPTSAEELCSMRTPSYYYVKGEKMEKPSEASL
# [7] = biological target: Trypanothione reductase (Trypanosoma cruzi) (UniProt P28593); test: Inhibition of Trypanosoma cruzi trypanothione reductase assessed as volume activity per min at 100 uM after 1 hr
# In short: (§4)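 Time-dependent inactivation: 170 mU recombinant TR incubated at 25 °C in 40 mM HEPES, 1 mM EDTA, pH 7.5 with 100 µM inhibitor, with or without 160 µM NADPH, for 0-24 h. Aliquots diluted 200-fold and residual activity measured in the standard NADPH/TS2 assay at 340 nm. Controls: TR plus NADPH with DMSO, and TR plus inhibitor.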
# Trypanosoma cruzi [8] = test: Antitrypanosomal activity against Trypanosoma cruzi Tulahuen 2 infected Swiss mouse model of Chagas disease at 60 mg/kg, po after 41 days post infection
# [9] = Selectivity index, ratio of IC50 for human THP1 cells to IC50 for Trypanosoma cruzi Tulahuen 2; format: functional, THP-1
# Trypanosoma cruzi [10] = test: Effect on oxygen uptake in Trypanosoma cruzi Tulahuen 2 assessed as increase in oxygen consumption at 200 uM; format: functional, organism-based; in short: as §2
# [11] = biological target: Trypanothione reductase (Trypanosoma cruzi) (UniProt P28593); test: Inhibition of Trypanosoma cruzi trypanothione reductase assessed as volume activity per min at 100 uM in presence of NADPH after 1 hr; in short: as §4
# THP-1 = test: Cytotoxicity against human THP1 cells after 48 hrs; format: cell-based; conditions: THP-1, 48 h
# In short: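 THP-1 human macrophages in RPMI 1640 with 20% heat-inactivated FCS, left to attach 48 h at 37 °C, 5% CO2. Exposed to compounds at 25-1000 µM for 48 h, washed, then MTT 0.4 mg/mL for 3 h. Formazan dissolved in DMSO and read at OD595; % cytotoxicity corrected for compound-in-medium blanks. Triplicates per concentration, six growth controls; mean of two experiments.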
# [12] = Selectivity index, ratio of IC50 for human THP1 cells to IC50 for Trypanosoma cruzi Y; format: functional, THP-1
# Trypanosoma cruzi [13] = test: Antitrypanosomal activity against Trypanosoma cruzi CL Brener; format: functional, organism-based; in short: as §3
# [14] = biological target: Trypanothione reductase (Trypanosoma cruzi) (UniProt P28593); test: Inhibition of Trypanosoma cruzi trypanothione reductase assessed as volume activity per min at 100 uM in presence of NADPH; in short: as §4
# Trypanosoma cruzi [15] = test: Antitrypanosomal activity against Trypanosoma cruzi Tulahuen 2 infected Swiss mouse model of Chagas disease at 60 mg/kg, po after 35 days post infection
# [16] = Selectivity index, ratio of IC50 for human THP1 cells to IC50 for Trypanosoma cruzi CL Brener; format: functional, THP-1
# [17] = biological target: Cruzipain (Trypanosoma cruzi) (UniProt P25779); test: Inhibition of Trypanosoma cruzi Tulahuen 2 cruzipain at 10 uM; in short: as §1
# [18] = biological target: Trypanothione reductase (Trypanosoma cruzi) (UniProt P28593); test: Inhibition of Trypanosoma cruzi trypanothione reductase assessed as volume activity per min at 100 uM in presence of NADPH after 4 hrs; in short: as §4
# Cruzipain [19] = biological target: T1, Cruzipain; test: Binding affinity to Trypanosoma cruzi Tulahuen 2 cruzipain
# [20] = biological target: Cruzipain (Trypanosoma cruzi) (UniProt P25779); test: Inhibition of Trypanosoma cruzi Tulahuen 2 cruzipain at 100 uM; in short: as §1
# Trypanosoma cruzi [21] = test: Antitrypanosomal activity against Trypanosoma cruzi Tulahuen 2; format: functional, organism-based; in short: as §3
# [22] = biological target: Trypanothione reductase (Trypanosoma cruzi) (UniProt P28593); test: Inhibition of Trypanosoma cruzi trypanothione reductase assessed as volume activity per min at 100 uM in presence of NADPH after 24 hrs; in short: as §4
# [23] = biological target: Trypanothione reductase (Trypanosoma cruzi) (UniProt P28593); test: Inhibition of Trypanosoma cruzi trypanothione reductase assessed as volume activity per min at 100 uM after 3 hrs; in short: as §4
# [24] = biological target: Trypanothione reductase (Trypanosoma cruzi) (UniProt P28593); test: Inhibition of Trypanosoma cruzi trypanothione reductase assessed as volume activity per min at 100 uM after 24 hrs; in short: as §4
# [25] = biological target: Trypanothione reductase (Trypanosoma cruzi) (UniProt P28593); test: Inhibition of Trypanosoma cruzi trypanothione reductase at 100 uM
# [26] = biological target: Trypanothione reductase (Trypanosoma cruzi) (UniProt P28593); test: Inhibition of Trypanosoma cruzi trypanothione reductase assessed as volume activity per min at 100 uM after 4 hrs; in short: as §4
# [27] = biological target: Cruzipain (Trypanosoma cruzi) (UniProt P25779); test: Inhibition of Trypanosoma cruzi Tulahuen 2 cruzipain at 25 uM; in short: as §1
# Cruzipain (Trypanosoma cruzi), sequence (P25779 123-467 limits assumed): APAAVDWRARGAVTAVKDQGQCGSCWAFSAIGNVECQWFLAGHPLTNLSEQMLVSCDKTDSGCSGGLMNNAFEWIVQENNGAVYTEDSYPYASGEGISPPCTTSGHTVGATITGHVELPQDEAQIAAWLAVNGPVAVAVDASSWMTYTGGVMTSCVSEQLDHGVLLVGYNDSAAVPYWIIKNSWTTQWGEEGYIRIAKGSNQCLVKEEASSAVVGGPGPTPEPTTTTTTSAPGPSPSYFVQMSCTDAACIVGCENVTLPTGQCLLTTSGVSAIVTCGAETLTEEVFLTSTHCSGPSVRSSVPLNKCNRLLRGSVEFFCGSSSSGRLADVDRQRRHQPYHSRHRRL
Compound,inhibition [1] [%],Activity (Mus musculus),inhibition [4] [%],IC50 (Trypanosoma cruzi [5]) [µM],Activity (Trypanosoma cruzi [8]),Ratio IC50 [9],IC50 (THP-1) [µM],Ratio IC50 [12],IC50 (Trypanosoma cruzi [13]) [µM],Activity (Trypanosoma cruzi [15]),Ratio IC50 [16],inhibition [17] [%],inhibition [20] [%],IC50 (Trypanosoma cruzi [21]) [µM],other results
O=S(=O)(/C=C\c1ccc2c(c1)no[n+]2[O-])c1ccccc1,24,Non-toxic,3,2.1,Active,99.1,109,51.9,6.1,Active,17.9,2,19,1.1,IC50 (Cruzipain [2]): > 50 µM; Activity (Trypanosoma cruzi [3]): inactive; deltaA [6]: 0.104; deltaA [7]: 0.102; Activity (Trypanosoma cruzi [10]): inactive; deltaA [11]: 0.084; deltaA [14]: 0.097; deltaA [18]: 0.088; Kd (Cruzipain [19]): 1100 µM
CN(C/C=C/C#CC(C)(C)C)Cc1cccc2ccccc12 [TERBINAFINE],–,–,–,44.7,–,19.3,329,7.4,42,–,7.8,–,–,17.1,–
[O-][n+]1onc2cc(/C=C\[S+]([O-])c3ccccc3)ccc21 (stereo not drawn),8,Non-toxic,23,1.5,Active,150,105,70,5,Active,21,0,3,0.7,deltaA [22]: 0.081; deltaA [6]: 0.101; deltaA [7]: 0.107; deltaA [23]: 0.09; deltaA [11]: 0.107; deltaA [14]: 0.107; deltaA [24]: 0.108
[O-][n+]1onc2cc(/C=C\c3ccccc3)ccc21,20,–,11,9,–,8.9,62.6,7,15.7,–,4,19,44,7,–
O=S(=O)(CCO)Cc1ccc2c(c1)no[n+]2[O-],–,–,–,–,–,<12,300,–,–,–,–,–,–,> 25,–
O=C(Cn1ccnc1[N+](=O)[O-])NCc1ccccc1 [BENZNIDAZOLE],–,Non-toxic,–,3.8,–,–,–,–,4.5,–,–,–,–,7.4,–
[O-][n+]1onc2cc(/C=C\Sc3ccccc3)ccc21,–,Non-toxic,–,10,Active,–,–,–,3.5,Active,–,–,–,3.8,–
[O-][n+]1onc2cc(/C=C/[S+]([O-])c3ccccc3)ccc21 (stereo not drawn),24,Non-toxic,0,8.8,Active,47.7,124,14.1,15.1,Active,8.2,2,12,2.6,deltaA [6]: 0.104; deltaA [7]: 0.086; deltaA [11]: 0.105; inhibition [25]: 13%; deltaA [14]: 0.103; deltaA [18]: 0.105; deltaA [26]: 0.091
CC(=O)N1CCN(c2ccc(OCC3COC(Cn4ccnc4)(c4ccc(Cl)cc4Cl)O3)cc2)CC1 (stereo not drawn) [KETOCONAZOLE],–,–,–,9.8,–,4.4,44,4.5,5,–,8.8,–,–,10,–
[O-][n+]1onc2cc(/C=C/Sc3ccccc3)ccc21,25,Non-toxic,–,7.6,Active,–,–,–,4.7,Active,–,0,–,2.6,inhibition [27]: 15%
CC(C)C[C@H](NC(=O)[C@H]1O[C@@H]1C(=O)O)C(=O)NCCCCN=C(N)N,–,–,–,–,–,–,–,–,–,–,–,100,–,–,–
O=S(=O)(/C=C/c1ccc2c(c1)no[n+]2[O-])c1ccccc1,35,Non-toxic,0,5,Active,255.6,409,81.8,7.6,Active,53.8,0,0,1.6,IC50 (Cruzipain [2]): > 50 µM; Activity (Trypanosoma cruzi [3]): inactive; deltaA [6]: 0.102; deltaA [7]: 0.11; Activity (Trypanosoma cruzi [10]): inactive; deltaA [11]: 0.099; deltaA [14]: 0.101; deltaA [18]: 0.098; Kd (Cruzipain [19]): 500 µM; deltaA [26]: 0.106
C=CS(=O)(=O)Cc1ccc2c(c1)no[n+]2[O-],–,–,–,12.3,–,18.8,274,22.3,9.1,–,30.1,–,–,14.6,–
[O-][n+]1onc2cc(/C=C/c3ccccc3)ccc21,43,–,0,6.2,–,10.2,110,17.7,7.5,–,14.7,12,22,10.8,–
CC1CS(=O)(=O)CCN1/N=C/c1ccc([N+](=O)[O-])o1 (stereo not drawn) [NIFURTIMOX],–,–,–,6.5,–,–,–,–,8.5,–,–,–,–,7.7,–
